Active and inactive are the calls of the source. No cut-off for these calls is given here.
Assays:
[1] = tested on: Rattus norvegicus; assay: Anti-allergy activity test in rat passive cutaneous anaphylaxis (PCA) test at 16 mg/kg administered intraperitoneally; type: functional; settings: ip, route intraperitoneal
Summary of the method: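 Rats given the compound intraperitoneally at 16 mg/kg in the passive cutaneous anaphylaxis model. The read-out is percent inhibition of the cutaneous anaphylactic response, and some entries carry p values.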

[2] = tested on: Rattus norvegicus; assay: Tested for antiallergy activity in rat passive cutaneous anaphylaxis (PCA) test at 32 mg/kg administered perorally; type: functional; settings: route oral
[3] = tested on: Rattus norvegicus; assay: Inhibitory dose administered perorally against anaphylactic bronchospasm in passively sensitized rats; type: functional; settings: Bronchiole, po, read-out: ID50
[4] = tested on: Rattus norvegicus; assay: Percentage inhibition at 8 mg/kg administered intraperitoneally in rat passive cutaneous anaphylaxis (PCA) test, p<0.001; type: functional; settings: ip, route intraperitoneal
[5] = tested on: Rattus norvegicus; assay: Tested for antiallergy activity in rat passive cutaneous anaphylaxis (PCA) test at 32 mg/kg administered perorally; In active; type: functional, organism-based; design: dose 32 mg/kg
[6] = tested on: Rattus norvegicus; assay: Tested for antiallergy activity in rat passive cutaneous anaphylaxis (PCA) test at 32 mg/kg administered perorally; 10 min pretreatment time; type: functional; settings: route oral
[7] = tested on: Rattus norvegicus; assay: Tested for antiallergy activity in rat passive cutaneous anaphylaxis (PCA) test at 32 mg/kg administered perorally; 30 minute pretreatment time; type: functional; settings: route oral
[8] = tested on: Rattus norvegicus; assay: Tested for antiallergy activity in rat passive cutaneous anaphylaxis (PCA) test at 32 mg/kg administered perorally; pretreatment time is 30 min; type: functional; settings: route oral

| Structure (SMILES) | inhibition in vivo at 16 mg/kg [1] [%] | inhibition in vivo at 32 mg/kg [2] [%] | also measured |
| --- | --- | --- | --- |
| CSc1ccc2ncn(/C=C\C(=O)O)c(=O)c2c1 | 11 | – | – |
| COC(=O)/C=C/n1cnc2ccc(OC(C)C)cc2c1=O | 46 | – | – |
| COC(=O)/C=C/n1cnc2ccc(SC)cc2c1=O | 39 | – | – |
| CS(=O)(=O)c1ccc2ncn(/C=C/C(=O)O)c(=O)c2c1 | 70 | – | – |
| CC(C)Sc1ccc2ncn(/C=C/C(=O)O)c(=O)c2c1 | 59 | 56 | – |
| CSc1ccc2ncn(CCC(=O)O)c(=O)c2c1 | 14 | – | – |
| CC(C)c1ccc2ncn(/C=C/C(=O)O)c(=O)c2c1 | 100 | 89 | ED50 [3]: 0.05 mg/kg |
| CC(C)c1cc(C(C)C)c2ncn(/C=C/C(=O)O)c(=O)c2c1 | 70 | 91 | – |
| CSc1ccc2ncn(/C(C)=C/C(=O)O)c(=O)c2c1 | 9 | – | – |
| CSc1ccc2c(c1)C(=O)N(/C=C/C(=O)O)CN2 | 53 | – | – |
| CC(C)Oc1ccc2ncn(/C=C/C(=O)O)c(=O)c2c1 | 87 | 70 | – |
| O=C(O)c1cc(=O)c2c(OCC(O)COc3cccc4oc(C(=O)O)cc(=O)c34)cccc2o1 [CROMOLYN SODIUM] | – | 18 | inhibition in vivo at 8 mg/kg [4]: 46% |
| Cc1cc(C)c2ncn(/C=C/C(=O)O)c(=O)c2c1 | 82 | 70 | – |
| O=C(O)/C=C/n1cnc2ccccc2c1=O | – | 55 | – |
| O=C(O)/C=C/n1cnc2ccc(OCCO)cc2c1=O | 67 | 80 | – |
| CCN(CC)CCOc1ccc2ncn(/C=C/C(=O)O)c(=O)c2c1 | 16 | – | inhibition [5]: inactive |
| O=C(O)/C=C/n1cnc2ccc(C3CC3)cc2c1=O | 100 | – | inhibition in vivo at 32 mg/kg [6]: 81% |
| COc1ccc2ncn(/C=C/C(=O)O)c(=O)c2c1 | 49 | 23 | – |
| O=C(O)/C=C/n1cnc2ccc(O)cc2c1=O | 56 | – | – |
| COc1cc(OC)c2ncn(/C=C/C(=O)O)c(=O)c2c1 | 81 | – | inhibition in vivo at 32 mg/kg [7]: 31% |
| COc1cc2ncn(/C=C/C(=O)O)c(=O)c2cc1OC | 88 | – | – |
| Cc1nc2ccc(C3CC3)cc2c(=O)n1/C=C/C(=O)O | 39 | – | – |
| C[S+]([O-])c1ccc2ncn(/C=C/C(=O)O)c(=O)c2c1 (stereo not drawn) | 89 | 48 | – |
| COc1cccc2c(=O)n(/C=C/C(=O)O)cnc12 | 82 | – | inhibition in vivo at 32 mg/kg [8]: 45% |
| CSc1ccc2ncn(/C=C/C(=O)O)c(=O)c2c1 [TIACRILAST] | 87 | 75 | ED50 [3]: 0.02 mg/kg |
| O=C(O)/C=C/n1cnc2ccc(Cl)cc2c1=O | 79 | 49 | – |
